From ChEMBL document CHEMBL1147169, “From pyrroles to 1-oxo-2,3,4,9-tetrahydro-1H-beta-carbolines: a new class of orally bioavailable mGluR1 antagonists” (Bioorg Med Chem Lett, 2007)
pIC50: −log10 of the molar value.

Assays:
[1] = Plasma clearance in rat; assay type: ADME, organism-based
[2] = Oral bioavailability in rat; assay type: ADME, organism-based; settings: in vivo
[3] = target: Metabotropic glutamate receptor 1 (Rattus norvegicus, UniProt P23385); experiment: Antagonist activity at rat mGluR1a expressed in CHO cells assessed as inhibition of intracellular calcium ion mobilization by FLIPR assay; assay type: functional, cell-based
Chain of Metabotropic glutamate receptor 1 (P23385 whole entry): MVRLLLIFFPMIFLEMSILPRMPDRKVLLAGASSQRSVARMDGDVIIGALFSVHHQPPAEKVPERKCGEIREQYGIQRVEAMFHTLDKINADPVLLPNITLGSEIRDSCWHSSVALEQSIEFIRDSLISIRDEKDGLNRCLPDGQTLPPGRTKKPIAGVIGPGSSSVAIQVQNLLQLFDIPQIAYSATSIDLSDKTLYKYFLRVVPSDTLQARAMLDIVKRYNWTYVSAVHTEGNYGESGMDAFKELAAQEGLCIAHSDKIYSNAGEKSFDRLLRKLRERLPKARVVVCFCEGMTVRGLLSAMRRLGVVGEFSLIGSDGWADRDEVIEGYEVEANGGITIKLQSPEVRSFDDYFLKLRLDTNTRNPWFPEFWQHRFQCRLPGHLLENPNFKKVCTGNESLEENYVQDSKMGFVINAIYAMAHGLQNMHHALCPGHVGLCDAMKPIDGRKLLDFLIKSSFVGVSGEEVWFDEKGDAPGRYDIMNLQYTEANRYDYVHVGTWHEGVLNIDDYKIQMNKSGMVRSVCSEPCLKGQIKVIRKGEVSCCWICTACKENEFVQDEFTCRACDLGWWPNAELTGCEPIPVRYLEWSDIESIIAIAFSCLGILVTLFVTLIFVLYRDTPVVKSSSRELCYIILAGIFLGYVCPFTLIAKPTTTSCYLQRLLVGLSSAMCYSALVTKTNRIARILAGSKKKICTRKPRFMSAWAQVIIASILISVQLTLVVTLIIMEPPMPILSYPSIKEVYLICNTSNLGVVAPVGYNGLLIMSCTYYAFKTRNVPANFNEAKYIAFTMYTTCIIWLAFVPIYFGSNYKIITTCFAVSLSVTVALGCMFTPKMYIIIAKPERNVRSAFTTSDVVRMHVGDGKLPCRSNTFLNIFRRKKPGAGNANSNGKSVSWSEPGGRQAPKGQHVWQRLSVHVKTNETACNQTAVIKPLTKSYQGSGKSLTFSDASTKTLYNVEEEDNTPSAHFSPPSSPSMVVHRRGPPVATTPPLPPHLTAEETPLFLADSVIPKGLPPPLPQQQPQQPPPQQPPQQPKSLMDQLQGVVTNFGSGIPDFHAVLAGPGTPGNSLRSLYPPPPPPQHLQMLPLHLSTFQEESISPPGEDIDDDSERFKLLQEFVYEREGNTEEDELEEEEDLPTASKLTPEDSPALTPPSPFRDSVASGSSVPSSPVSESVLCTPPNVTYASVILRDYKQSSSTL

[4] = Cmax in rat; assay type: ADME, organism-based; settings: in vivo
Outline: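 Maximum plasma concentration (ng/ml) measured after oral administration in rat.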

Mus musculus [5] = experiment: Reduction of inflammatory pain in late phase of formalin-induced mouse at 10 mg/kg, po; assay type: ADME, organism-based; design: dose 10 mg/kg, route oral; settings: in vivo
Outline: (§1)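 Mice given compound po at 10 or 30 mg/kg, 30 min before 20 µl 1% formalin into left hind paw; nociceptive behaviour time (s) scored in early phase (0–5 min) and late phase (20–60 min); n = 8-19; significance p < 0.05 / p < 0.01 versus vehicle.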

Mus musculus [6] = experiment: Reduction of inflammatory pain in early phase of formalin-induced mouse at 30 mg/kg, po; assay type: ADME, organism-based; design: dose 30 mg/kg, route oral; settings: in vivo; outline: as §1
Rattus norvegicus = experiment: Ratio of drug level in rat from brain to plasma at 3 mg/kg, iv after 1 hr; settings: in vivo
Mus musculus [7] = experiment: Reduction of inflammatory pain in late phase of formalin-induced mouse at 30 mg/kg, po; assay type: ADME, organism-based; design: dose 30 mg/kg, route oral; settings: in vivo; outline: as §1
[8] = Oral bioavailability in rat at 5 mg/kg, po; assay type: ADME, organism-based; settings: in vivo
[9] = Oral bioavailability in rat at 1 mg/kg, po; assay type: ADME, organism-based; settings: in vivo

Row | Structure (SMILES) | pIC50 [3] | also measured
1 | O=C(NC12CC3CC(CC(C3)C1)C2)c1ccc2[nH]c3c(c2c1)CCNC3=O | 7.15 | clearance [1]: 54 mL/min/kg; bioavailability [2]: 12%; Cmax [4]: 37 ng/mL
2 | O=C(NCC12CC3CC(CC(C3)C1)C2)c1ccc2[nH]c3c(c2c1)CCNC3=O | 6.51 | –
3 | O=C1NN=CC2c3cc(OCc4ccccc4)ccc3NC12 (centres undefined) | 5.99 | –
4 | c1ccc(COc2ccc3c(c2)C2CCNCC2N3)cc1 (centres undefined) | < 5.00 | –
5 | O=C(NC1C2CC3CC(C2)CC1C3)c1ccc2[nH]c3c(c2c1)CCNC3=O (centres undefined) | 7.03 | –
6 | O=C(Nc1ccccc1)c1ccc2[nH]c3c(c2c1)CCNC3=O | 5.98 | –
7 | O=C1NCCc2c1[nH]c1ccc(NC(=O)C34CC5CC(CC(C5)C3)C4)cc21 | 7.15 | clearance [1]: 52 mL/min/kg
8 | CC(N(C)C(=O)c1ccc2[nH]c3c(c2c1)CCNC3=O)C(C)(C)C (centres undefined) | 6.92 | –
9 | O=C(NC1CC2CCC1C2)c1ccc2[nH]c3c(c2c1)CCNC3=O (centres undefined) | 6.65 | –
10 | O=C1NCCc2c1[nH]c1ccc(OCC3CCCCC3)cc21 | 5.25 | –
11 | O=C1NCCc2c1[nH]c1ccc(O)cc21 | < 5.00 | –
12 | CC(Oc1ccc2[nH]c3c(c2c1)CCNC3=O)C(C)(C)C (centres undefined) | 6.62 | –
13 | O=C1NCCC2c3cc(OCc4ccccc4)ccc3NC12 (centres undefined) | 5.78 | –
14 | O=C(Nc1ccc2[nH]c3c(c2c1)CCNC3=O)NC12CC3CC(CC(C3)C1)C2 | 5.33 | –
15 | CC(NC(=O)c1ccc2[nH]c3c(c2c1)CCNC3=O)C(C)(C)C (centres undefined) | < 5.00 | –
16 | COc1ccc2[nH]c3c(c2c1)CCNC3=O | < 5.00 | –
17 | CCCOC(=O)c1[nH]c(C)c(C(=O)O[C@@H](C)C(C)(C)C)c1C | 7.80 | –

The next lines start with results.

Row | pIC50 [3] | Structure (SMILES) | also measured
18 | 6.42 | CC(Oc1ccc2[nH]c3c(c2c1)CCNC3=O)c1ccccc1 (centres undefined) | –
19 | < 5.00 | c1ccc(COc2ccc3[nH]c4c(c3c2)CCNC4)cc1 | –
20 | 6.78 | Cc1cc2[nH]c3c(c2cc1OCc1ccccc1)CCNC3=O | Activity (Mus musculus [5]): Active; Activity (Mus musculus [6]): Active; bioavailability [2]: 36%; Ratio (Rattus norvegicus): 6.1; Activity (Mus musculus [7]): Active; Cmax [4]: 264 ng/mL
21 | < 5.00 | O=C1CCCc2c1[nH]c1ccc(OCc3ccccc3)cc21 | –
22 | 6.17 | O=C1NCc2c1[nH]c1ccc(OCc3ccccc3)cc21 | –
23 | 5.55 | O=C1NCCc2c1[nH]c1cc(OCc3ccccc3)ccc21 | –
24 | 5.39 | O=C1NCCc2c1[nH]c1ccc(Oc3ccccc3)cc21 | –
25 | 6.98 | O=C1NCCc2c1[nH]c1ccc(OCc3ccccc3)cc21 | bioavailability [8]: 9%; bioavailability [9]: 0%; Cmax [4]: 145 ng/mL
26 | 5.40 | O=C1NCCc2c1[nH]c1cccc(OCc3ccccc3)c21 | –
